Measurements: ChEMBL document CHEMBL4052759, “Discovery of DS79182026: A potent orally active hepcidin production inhibitor” (Bioorg Med Chem Lett, 2017)
Blank lines part the entries; values can stand above or below the compound they belong to.

Legend:
[1] = Clearance in C57BL/6J mouse at 30 mg/kg, iv by LC-MS/MS analysis; type: ADME, organism-based; conditions: in vivo
How it was run: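 C57BL/6J mice got a single 30 mg/kg intravenous dose as a solution in 92 mM SBE7-β-CyD. The value is the average of two animals.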

[2] = target: Dual specificity tyrosine-phosphorylation-regulated kinase 1A (Homo sapiens) (UniProt Q13627); assay: Inhibition of DYRK1a (unknown origin) at 0.49 uM relative to control
[3] = target: Calcium/calmodulin-dependent protein kinase type 1 (Homo sapiens) (UniProt Q14012); assay: Inhibition of CaMK1a (unknown origin) at 0.49 uM relative to control
[4] = target: Serine/threonine-protein kinase PAK 5 (Homo sapiens) (UniProt Q9P286); assay: Inhibition of PAK5 (unknown origin) at 0.49 uM relative to control
[5] = target: Serine/threonine-protein kinase DCLK2 (Homo sapiens) (UniProt Q8N568); assay: Inhibition of DCAMKL2 (unknown origin) at 0.49 uM relative to control
[6] = test system: Tyrosine-protein kinase ABL1 (Homo sapiens), P00519 [T315I]; assay: Inhibition of Abl T315I mutant (unknown origin) at 0.49 uM relative to control
[7] = target: Serine/threonine-protein kinase pim-1 (Homo sapiens) (UniProt P11309); assay: Inhibition of PIM1 (unknown origin) at 0.49 uM relative to control
[8] = target: Tyrosine-protein kinase JAK3 (Homo sapiens) (UniProt P52333); assay: Inhibition of JAK3 (unknown origin) at 0.49 uM relative to control
[9] = target: T1, cGMP-dependent protein kinase 1 (Homo sapiens) (UniProt Q13976); assay: Inhibition of PKG1-beta (unknown origin) at 0.49 uM relative to control
T1 sequence (whole entry): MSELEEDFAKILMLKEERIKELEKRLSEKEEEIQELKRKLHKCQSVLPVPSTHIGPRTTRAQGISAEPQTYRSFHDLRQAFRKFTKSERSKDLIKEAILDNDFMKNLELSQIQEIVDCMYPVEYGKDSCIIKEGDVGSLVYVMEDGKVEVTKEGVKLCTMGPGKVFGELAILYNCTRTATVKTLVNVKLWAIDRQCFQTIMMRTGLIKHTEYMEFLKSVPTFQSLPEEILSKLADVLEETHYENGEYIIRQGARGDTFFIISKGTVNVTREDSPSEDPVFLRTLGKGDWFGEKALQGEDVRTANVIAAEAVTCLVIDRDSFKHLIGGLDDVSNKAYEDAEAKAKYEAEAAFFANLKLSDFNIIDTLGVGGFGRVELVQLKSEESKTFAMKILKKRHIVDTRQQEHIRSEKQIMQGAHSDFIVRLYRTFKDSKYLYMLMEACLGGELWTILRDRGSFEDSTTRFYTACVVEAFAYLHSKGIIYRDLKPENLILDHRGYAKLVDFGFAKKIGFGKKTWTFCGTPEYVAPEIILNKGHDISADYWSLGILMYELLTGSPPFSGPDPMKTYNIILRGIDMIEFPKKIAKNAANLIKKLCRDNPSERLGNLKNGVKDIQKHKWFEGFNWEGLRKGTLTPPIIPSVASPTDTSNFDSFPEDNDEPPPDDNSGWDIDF

[10] = target: Death-associated protein kinase 3 (Homo sapiens) (UniProt O43293); assay: Inhibition of ZIPK (unknown origin) at 0.45 uM relative to control
[11] = target: Protein-tyrosine kinase 2-beta (Homo sapiens) (UniProt Q14289); assay: Inhibition of PYK2 (unknown origin) at 0.45 uM relative to control
[12] = target: T2, Serine/threonine-protein kinase Chk1 (Homo sapiens) (UniProt O14757); assay: Inhibition of CHK1 (unknown origin) at 0.45 uM relative to control
T2 sequence (whole entry): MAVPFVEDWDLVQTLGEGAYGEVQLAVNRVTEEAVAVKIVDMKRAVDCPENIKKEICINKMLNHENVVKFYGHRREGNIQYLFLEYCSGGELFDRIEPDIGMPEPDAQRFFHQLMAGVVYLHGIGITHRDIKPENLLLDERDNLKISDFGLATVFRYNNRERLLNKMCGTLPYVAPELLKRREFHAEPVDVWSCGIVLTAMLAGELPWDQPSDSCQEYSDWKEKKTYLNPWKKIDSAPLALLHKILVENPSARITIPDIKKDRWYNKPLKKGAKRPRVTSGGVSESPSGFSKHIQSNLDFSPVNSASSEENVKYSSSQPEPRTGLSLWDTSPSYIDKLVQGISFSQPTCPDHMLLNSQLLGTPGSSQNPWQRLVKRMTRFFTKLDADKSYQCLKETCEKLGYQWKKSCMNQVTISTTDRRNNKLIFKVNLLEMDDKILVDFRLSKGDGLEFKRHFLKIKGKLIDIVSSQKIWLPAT

[13] = test system: Proto-oncogene tyrosine-protein kinase receptor Ret (Homo sapiens), P07949 [M918T]; assay: Inhibition of RET M918T mutant (unknown origin) at 0.45 uM relative to control
[14] = target: Serine/threonine-protein kinase BRSK1 (Homo sapiens) (UniProt Q8TDC3); assay: Inhibition of BRSK1 (unknown origin) at 0.45 uM relative to control
[15] = target: T3, Serine/threonine-protein kinase 3 (Homo sapiens) (UniProt Q13188); assay: Inhibition of MST2 (unknown origin) at 0.45 uM relative to control
T3 sequence (whole entry): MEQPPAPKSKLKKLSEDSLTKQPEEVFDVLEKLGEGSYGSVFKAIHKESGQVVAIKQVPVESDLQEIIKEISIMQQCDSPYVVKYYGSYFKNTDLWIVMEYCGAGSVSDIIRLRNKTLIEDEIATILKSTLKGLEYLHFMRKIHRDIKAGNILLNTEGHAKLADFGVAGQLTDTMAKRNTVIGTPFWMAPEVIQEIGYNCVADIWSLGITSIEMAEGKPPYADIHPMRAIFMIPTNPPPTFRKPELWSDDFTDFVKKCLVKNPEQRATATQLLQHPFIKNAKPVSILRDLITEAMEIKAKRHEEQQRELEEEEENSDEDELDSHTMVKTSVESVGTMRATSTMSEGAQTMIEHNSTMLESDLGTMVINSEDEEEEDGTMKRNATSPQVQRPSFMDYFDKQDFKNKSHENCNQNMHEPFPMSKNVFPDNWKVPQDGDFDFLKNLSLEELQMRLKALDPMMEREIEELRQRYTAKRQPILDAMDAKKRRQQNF

[16] = target: Ribosomal protein S6 kinase alpha-1 (Homo sapiens) (UniProt Q15418); assay: Inhibition of RSK1 (unknown origin) at 0.45 uM relative to control
[17] = target: Serine/threonine-protein kinase Nek2 (Homo sapiens) (UniProt P51955); assay: Inhibition of NEK2 (unknown origin) at 0.45 uM relative to control
[18] = target: Cyclin-dependent kinase 1/cyclin B1 (Homo sapiens) (UniProt P06493+P14635); assay: Inhibition of CDK1/CyclinB (unknown origin) at 0.45 uM relative to control; type: protein-complex assay
[19] = target: Serine/threonine-protein kinase 10 (Homo sapiens) (UniProt O94804); assay: Inhibition of LOK (unknown origin) at 0.45 uM relative to control
Serine/threonine-protein kinase 10 (Homo sapiens), sequence (O94804 whole entry, looked up): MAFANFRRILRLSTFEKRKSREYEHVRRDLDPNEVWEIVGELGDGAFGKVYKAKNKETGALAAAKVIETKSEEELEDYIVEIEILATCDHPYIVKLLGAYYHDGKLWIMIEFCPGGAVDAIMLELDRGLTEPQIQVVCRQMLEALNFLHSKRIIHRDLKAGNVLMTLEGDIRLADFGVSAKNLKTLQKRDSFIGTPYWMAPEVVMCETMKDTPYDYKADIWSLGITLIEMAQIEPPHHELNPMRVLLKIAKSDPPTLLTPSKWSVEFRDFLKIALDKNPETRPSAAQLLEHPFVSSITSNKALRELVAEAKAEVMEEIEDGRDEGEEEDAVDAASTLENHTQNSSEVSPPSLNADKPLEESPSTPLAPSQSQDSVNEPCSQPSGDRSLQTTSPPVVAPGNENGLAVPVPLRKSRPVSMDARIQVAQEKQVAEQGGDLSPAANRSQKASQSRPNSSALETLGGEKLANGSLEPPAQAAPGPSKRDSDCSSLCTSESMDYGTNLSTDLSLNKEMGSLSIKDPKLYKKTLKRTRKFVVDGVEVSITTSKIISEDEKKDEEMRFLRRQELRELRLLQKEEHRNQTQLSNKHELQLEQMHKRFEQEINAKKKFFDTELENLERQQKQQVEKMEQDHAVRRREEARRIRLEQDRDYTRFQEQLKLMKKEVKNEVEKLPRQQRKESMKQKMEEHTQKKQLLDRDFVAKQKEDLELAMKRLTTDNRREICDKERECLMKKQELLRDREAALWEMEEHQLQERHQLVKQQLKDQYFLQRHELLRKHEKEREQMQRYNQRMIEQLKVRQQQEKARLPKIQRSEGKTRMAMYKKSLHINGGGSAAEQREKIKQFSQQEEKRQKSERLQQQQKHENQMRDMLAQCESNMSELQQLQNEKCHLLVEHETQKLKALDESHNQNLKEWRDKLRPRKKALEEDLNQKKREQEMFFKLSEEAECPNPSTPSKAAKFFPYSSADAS

Death-associated protein kinase 3 (Homo sapiens), sequence (O43293 whole entry, looked up): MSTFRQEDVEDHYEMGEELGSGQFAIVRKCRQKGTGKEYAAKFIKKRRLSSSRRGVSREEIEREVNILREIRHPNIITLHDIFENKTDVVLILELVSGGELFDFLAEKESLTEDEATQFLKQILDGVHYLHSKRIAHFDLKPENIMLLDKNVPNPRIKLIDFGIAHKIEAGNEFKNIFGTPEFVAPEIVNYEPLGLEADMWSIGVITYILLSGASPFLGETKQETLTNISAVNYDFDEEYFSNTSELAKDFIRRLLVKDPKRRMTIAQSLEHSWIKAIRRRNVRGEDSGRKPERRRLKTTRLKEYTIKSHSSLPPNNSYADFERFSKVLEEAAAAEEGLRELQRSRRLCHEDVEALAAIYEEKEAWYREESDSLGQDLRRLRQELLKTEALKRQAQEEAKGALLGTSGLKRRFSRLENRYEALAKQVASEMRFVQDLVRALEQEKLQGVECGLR
Proto-oncogene tyrosine-protein kinase receptor Ret (Homo sapiens), P07949 [M918T], sequence (P07949 whole entry M918T): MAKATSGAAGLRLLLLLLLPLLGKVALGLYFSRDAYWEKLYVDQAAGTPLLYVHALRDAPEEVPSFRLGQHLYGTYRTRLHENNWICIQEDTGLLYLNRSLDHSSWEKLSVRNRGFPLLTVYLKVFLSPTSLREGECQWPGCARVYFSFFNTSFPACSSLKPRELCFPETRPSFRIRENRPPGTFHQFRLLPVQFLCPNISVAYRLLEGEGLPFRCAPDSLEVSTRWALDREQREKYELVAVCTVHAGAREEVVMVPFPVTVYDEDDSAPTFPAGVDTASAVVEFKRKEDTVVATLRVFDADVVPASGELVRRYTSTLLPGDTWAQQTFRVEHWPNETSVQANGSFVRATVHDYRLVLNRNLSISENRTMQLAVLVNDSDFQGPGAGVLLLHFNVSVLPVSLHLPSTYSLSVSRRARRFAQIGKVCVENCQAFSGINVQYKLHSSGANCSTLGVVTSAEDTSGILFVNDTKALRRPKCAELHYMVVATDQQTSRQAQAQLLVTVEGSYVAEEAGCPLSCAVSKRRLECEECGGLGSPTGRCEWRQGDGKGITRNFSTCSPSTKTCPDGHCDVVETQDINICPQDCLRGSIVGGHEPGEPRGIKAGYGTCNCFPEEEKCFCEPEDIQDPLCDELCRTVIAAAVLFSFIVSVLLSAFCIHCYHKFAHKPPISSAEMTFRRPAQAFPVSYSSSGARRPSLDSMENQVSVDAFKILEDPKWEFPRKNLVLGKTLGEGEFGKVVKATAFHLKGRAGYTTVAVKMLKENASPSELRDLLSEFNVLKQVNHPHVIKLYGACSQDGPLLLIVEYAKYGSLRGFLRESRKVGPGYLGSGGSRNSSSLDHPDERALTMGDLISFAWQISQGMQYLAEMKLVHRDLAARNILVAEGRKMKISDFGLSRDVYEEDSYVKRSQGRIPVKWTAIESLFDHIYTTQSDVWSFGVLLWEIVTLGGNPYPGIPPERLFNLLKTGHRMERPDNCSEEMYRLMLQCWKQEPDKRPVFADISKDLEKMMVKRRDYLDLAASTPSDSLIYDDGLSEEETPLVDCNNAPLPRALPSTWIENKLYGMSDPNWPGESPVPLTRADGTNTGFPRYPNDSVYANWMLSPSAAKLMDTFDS
Serine/threonine-protein kinase Nek2 (Homo sapiens), sequence (P51955 whole entry): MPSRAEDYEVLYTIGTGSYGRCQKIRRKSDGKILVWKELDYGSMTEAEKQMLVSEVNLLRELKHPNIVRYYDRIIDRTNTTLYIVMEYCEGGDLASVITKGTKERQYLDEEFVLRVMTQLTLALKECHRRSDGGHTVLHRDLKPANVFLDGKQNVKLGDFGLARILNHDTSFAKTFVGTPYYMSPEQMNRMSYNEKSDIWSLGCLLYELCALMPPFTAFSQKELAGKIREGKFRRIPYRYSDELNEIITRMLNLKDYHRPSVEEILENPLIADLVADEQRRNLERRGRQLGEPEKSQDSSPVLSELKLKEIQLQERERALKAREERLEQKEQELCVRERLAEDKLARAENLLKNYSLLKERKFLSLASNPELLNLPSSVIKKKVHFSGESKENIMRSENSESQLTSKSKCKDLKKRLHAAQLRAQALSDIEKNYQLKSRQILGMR
Serine/threonine-protein kinase PAK 5 (Homo sapiens), sequence (Q9P286 whole entry, looked up): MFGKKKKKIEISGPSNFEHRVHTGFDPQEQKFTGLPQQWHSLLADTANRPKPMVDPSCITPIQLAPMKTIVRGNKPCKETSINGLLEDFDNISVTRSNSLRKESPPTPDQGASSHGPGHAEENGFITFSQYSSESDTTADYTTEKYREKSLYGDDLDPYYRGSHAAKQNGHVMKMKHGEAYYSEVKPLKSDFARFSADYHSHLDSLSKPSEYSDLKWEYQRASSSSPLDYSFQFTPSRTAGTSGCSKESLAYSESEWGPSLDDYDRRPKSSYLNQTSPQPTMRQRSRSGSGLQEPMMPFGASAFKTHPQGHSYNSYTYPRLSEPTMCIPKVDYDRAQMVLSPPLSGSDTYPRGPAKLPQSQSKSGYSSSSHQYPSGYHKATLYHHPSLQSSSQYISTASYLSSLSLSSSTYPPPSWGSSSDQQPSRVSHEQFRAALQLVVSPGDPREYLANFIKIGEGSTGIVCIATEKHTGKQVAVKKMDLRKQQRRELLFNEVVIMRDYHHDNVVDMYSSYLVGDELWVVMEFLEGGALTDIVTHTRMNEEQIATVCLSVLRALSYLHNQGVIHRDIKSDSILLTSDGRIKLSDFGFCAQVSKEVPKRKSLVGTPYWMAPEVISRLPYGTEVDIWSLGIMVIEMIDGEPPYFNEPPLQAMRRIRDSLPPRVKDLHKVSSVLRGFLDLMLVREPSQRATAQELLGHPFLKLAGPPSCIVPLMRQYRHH
Cyclin-dependent kinase 1/cyclin B1 (Homo sapiens), sequence (P06493 whole entry, looked up): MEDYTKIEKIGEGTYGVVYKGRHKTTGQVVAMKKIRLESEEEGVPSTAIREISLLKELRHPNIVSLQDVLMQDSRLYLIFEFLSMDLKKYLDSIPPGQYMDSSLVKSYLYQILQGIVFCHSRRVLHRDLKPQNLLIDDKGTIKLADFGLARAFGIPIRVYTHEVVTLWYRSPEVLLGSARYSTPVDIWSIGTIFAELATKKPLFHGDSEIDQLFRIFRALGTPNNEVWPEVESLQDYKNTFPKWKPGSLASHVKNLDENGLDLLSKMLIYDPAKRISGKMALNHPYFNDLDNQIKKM
Cyclin-dependent kinase 1/cyclin B1 (Homo sapiens), sequence (P14635 whole entry, looked up): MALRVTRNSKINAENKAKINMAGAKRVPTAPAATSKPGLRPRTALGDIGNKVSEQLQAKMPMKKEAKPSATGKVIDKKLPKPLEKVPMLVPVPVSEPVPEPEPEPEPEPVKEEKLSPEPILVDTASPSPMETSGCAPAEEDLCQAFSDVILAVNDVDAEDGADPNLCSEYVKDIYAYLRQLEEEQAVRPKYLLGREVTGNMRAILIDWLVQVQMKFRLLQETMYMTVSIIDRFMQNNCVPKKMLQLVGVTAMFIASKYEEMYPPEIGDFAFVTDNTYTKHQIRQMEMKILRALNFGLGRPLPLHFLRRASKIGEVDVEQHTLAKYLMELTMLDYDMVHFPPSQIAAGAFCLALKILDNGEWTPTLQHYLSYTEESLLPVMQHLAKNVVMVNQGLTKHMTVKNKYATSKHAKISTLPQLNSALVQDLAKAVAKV
Serine/threonine-protein kinase pim-1 (Homo sapiens), sequence (P11309 whole entry, looked up): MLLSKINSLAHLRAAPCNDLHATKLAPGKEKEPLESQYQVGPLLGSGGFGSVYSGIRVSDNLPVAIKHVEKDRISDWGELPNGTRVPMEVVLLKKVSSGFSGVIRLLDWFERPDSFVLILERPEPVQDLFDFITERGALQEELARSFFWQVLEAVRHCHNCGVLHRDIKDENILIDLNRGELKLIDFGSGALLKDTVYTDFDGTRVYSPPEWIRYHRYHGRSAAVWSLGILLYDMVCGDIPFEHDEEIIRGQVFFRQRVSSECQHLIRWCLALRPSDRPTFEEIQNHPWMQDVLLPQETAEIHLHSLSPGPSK

clearance [1]: 14.5 mL/min/kg
Structure (SMILES): COC(=O)Nc1noc2cc(-c3c(-c4ccccn4)n[nH]c3C)ccc12

inhibition [2]: 4.7%
inhibition [3]: 2.3%
inhibition [4]: -1%
inhibition [5]: 2%
inhibition [6]: 11%
inhibition [7]: 9%
inhibition [8]: -7.3%
inhibition [9]: 2%
Structure (SMILES): Cc1[nH]nc(C2CC2)c1-c1ccc2c(NC(=O)C3CC3)noc2c1

inhibition [11]: 4.7%
inhibition [12]: 2.3%
inhibition [13]: 57.7%
inhibition [14]: 14%
inhibition [15]: 1.7%
inhibition [16]: 27.3%
inhibition [17]: 3.3%
inhibition [18]: 5.3%
inhibition [19]: 9.3%
Structure (SMILES): Cc1n[nH]c(C)c1-c1ccc2c(NC(=O)c3ccc(N4CCN(C)CC4)cc3)n[nH]c2c1
inhibition [10]: 0.3%
